Tests used:
[1] = molecular target: T1, Prostaglandin D2 receptor (Homo sapiens, UniProt Q13258); assay: Binding affinity towards human DP receptor expressed in CHO cells; assay type: cell-based
T1 sequence (Q13258 whole entry): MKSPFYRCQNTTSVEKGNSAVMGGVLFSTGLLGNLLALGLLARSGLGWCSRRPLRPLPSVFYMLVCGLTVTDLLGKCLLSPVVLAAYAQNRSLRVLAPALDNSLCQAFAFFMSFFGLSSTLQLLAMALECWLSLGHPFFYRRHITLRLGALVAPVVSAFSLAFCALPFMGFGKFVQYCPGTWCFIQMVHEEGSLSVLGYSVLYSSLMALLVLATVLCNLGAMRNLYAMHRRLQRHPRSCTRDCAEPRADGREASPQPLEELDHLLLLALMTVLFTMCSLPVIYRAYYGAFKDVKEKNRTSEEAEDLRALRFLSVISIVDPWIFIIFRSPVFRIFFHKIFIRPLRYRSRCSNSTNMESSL
Procedure, shortened: (§1)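 Radioligand binding on membranes from CHO cells expressing recombinant human CRTH2 or human DP receptor, reported as Ki.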

[2] = molecular target: T2, Prostaglandin D2 receptor 2 (Homo sapiens, UniProt Q9Y5Y4); assay: Concentration required to inhibit PGD-2 (10 nM) stimulated [Ca2+] flux in CHO cells expressing human CRTH2 receptor; assay type: cell-based
T2 sequence (Q9Y5Y4 whole entry): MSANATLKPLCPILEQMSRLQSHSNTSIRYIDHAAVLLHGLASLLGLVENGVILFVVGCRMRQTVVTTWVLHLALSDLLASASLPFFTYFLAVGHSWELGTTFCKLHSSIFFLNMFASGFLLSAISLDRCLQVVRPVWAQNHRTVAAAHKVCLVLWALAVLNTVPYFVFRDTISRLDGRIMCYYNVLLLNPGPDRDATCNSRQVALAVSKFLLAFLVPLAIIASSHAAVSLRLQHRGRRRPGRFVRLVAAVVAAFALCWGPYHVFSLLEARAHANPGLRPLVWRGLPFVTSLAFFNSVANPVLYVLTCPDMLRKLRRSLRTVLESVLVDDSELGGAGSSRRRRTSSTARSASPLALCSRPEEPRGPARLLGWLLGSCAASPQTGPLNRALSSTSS
Procedure, shortened: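 CHO cells expressing human CRTH2 were stimulated with 10 nM PGD2 and calcium mobilization was read. Inhibition is expressed as IC50. Antagonism was also tested by parallel shifts of the PGD2 dose–response curve with increasing antagonist (pA2).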

[3] = molecular target: T2, Prostaglandin D2 receptor 2; assay: Binding affinity towards human CRTH2 receptor expressed in CHO cells; assay type: cell-based; procedure, shortened: as §1
[4] = Area under curve for the compound upon p.o. dose of 10 mg/kg in rats; assay type: ADME, organism-based; parameters: dose 10 mg/kg, route oral; settings: rat, in vivo, po
Procedure, shortened: (§2)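 Rats given a single dose, 1 mg/kg intravenous or 10 mg/kg oral, then sampled for plasma levels. Cmax, Tmax and AUCinf come from the plasma concentration–time profile.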

[5] = Time taken by the compound to reach its maximum concentration in plasma upon p.o. dose of 10 mg/kg in rats; assay type: ADME, organism-based; parameters: dose 10 mg/kg, route oral; settings: rat, po; procedure, shortened: as §2
[6] = Maximum plasma concentration upon i.v. dose of 1 mg/kg in rats; assay type: ADME, organism-based; parameters: dose 1 mg/kg, route intravenous; settings: rat, iv; procedure, shortened: as §2
[7] = Maximum plasma concentration upon p.o. dose of 10 mg/kg in rats; assay type: ADME, organism-based; parameters: dose 10 mg/kg, route oral; settings: rat, po; procedure, shortened: as §2
[8] = Area under curve for the compound upon i.v. dose of 1 mg/kg in rats; assay type: ADME, organism-based; parameters: dose 1 mg/kg, route intravenous; settings: rat, in vivo, iv; procedure, shortened: as §2
[9] = Oral bioavailability upon p.o. dose of 10 mg/kg in rats; assay type: ADME, organism-based; settings: rat, in vivo
[10] = molecular target: T2, Prostaglandin D2 receptor 2; assay: In vitro agonist potency towards human CRTH2 receptor expressed in CHO cells; range 15 to 50 nM
[11] = molecular target: T2, Prostaglandin D2 receptor 2; assay: Binding affinity towards human CRTH2 receptor expressed in CHO cells; range 25 nM to 8 uM; assay type: cell-based

Ki [1] [nM] | IC50 [2] [nM] | Ki [3] [nM] | Structure (SMILES) | also measured
> 10000 | 158 | 71 | Cc1c(CC(=O)O)c2cc(F)ccc2n1S(=O)(=O)c1ccc(F)cc1 | 
8460 | 26 | 29 | Cc1c(CC(=O)O)c2cc(F)ccc2n1S(=O)(=O)c1ccc(Cl)cc1 | 
> 10000 | > 10000 | 2980 | Cc1nc(S(=O)(=O)n2c(C)c(CC(=O)O)c3cc(F)ccc32)cn1C | 
6890 | 639 | 225 | Cc1c(CC(=O)O)c2cc(F)ccc2n1S(=O)(=O)c1cccc(F)c1 | 
 |  | 3500 | CSc1ccc(C=C2C(C)=C(CC(=O)O)c3cc(F)ccc32)cc1 [SULINDAC SULFIDE] | 
> 10000 | 158 | 68 | Cc1c(CC(=O)O)c2cc(F)ccc2n1S(=O)(=O)c1ccc(S(C)(=O)=O)cc1 | AUC [4]: 3480 ng·h/mL; Tmax [5]: 1.8 h; Cmax [6]: 1800 ng/mL; Cmax [7]: 332 ng/mL; AUC [8]: 619 ng·h/mL; bioavailability [9]: 56%
> 10000 | 842 | 634 | CCCCS(=O)(=O)n1c(C)c(CC(=O)O)c2cc(F)ccc21 | 
4860 | 987 | 250 | Cc1c(CC(=O)O)c2cc(F)ccc2n1S(=O)(=O)c1ccccc1 | 
 |  | 0.8 | O=C(O)C[C@@H]1CCn2c1c(Sc1ccc(Cl)cc1)c1ccc(F)cc12 | 
7710 | 318 | 299 | COc1ccc(S(=O)(=O)n2c(C)c(CC(=O)O)c3cc(F)ccc32)cc1 | 
> 10000 | 2180 | 457 | Cc1ccc(S(=O)(=O)n2c(C)c(CC(=O)O)c3cc(F)ccc32)cc1 | 
1870 | 44 | 19 | Cc1c(CC(=O)O)c2cc(F)ccc2n1S(=O)(=O)c1cc(Cl)ccc1Cl | 
 |  |  | COc1ccc2c(c1)c(CC(=O)O)c(C)n2C(=O)c1ccc(Cl)cc1 [INDOMETHACIN] | EC50 [10]: 50 nM; Ki [11]: 8000 nM
